aDG glyco up: alpha-DG glycosylation activation. Pro5-aDG cells, alpha-DG glycosylation AlphaScreen (IIH6); 0% Pro5, 100% B10-LARGE cell signal. activation, % at 10 µM. hit rate 0.22% among 360,000;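 active = activation of at least 8% versus controls, or a plate z-score of at least 8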;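 note: Pro5 are CHO cells carrying HIG-tagged alpha-DG that lacks glycosylation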
XBP1 UPR activ: activators of adaptive arm of unfolded protein response (XBP1); hit rate 0.33% among 330,000; activation, % at 20 µM; CHO-XBP1 luciferase reporter, IRE1-XBP1 UPR activation, luminescence; percent of tunicamycin response, DMSO as zero;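 active = versus positive control, 20 µM dose yields 30% or more activation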;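 note: 100% = tunicamycin at 10 µg/mL and 0% = DMSO only wells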
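Test system: CHO-XBP1 luciferase reporter cells | Buffer or medium: Serum-containing F12 medium, 10% FBS | Schedule: 6 h compound exposure at 37 °C, 5% CO2 | Detection: Steady-Glo luciferase glow luminescence, 10 min after reagent addition | Read-out basis: Activation, % of tunicamycin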
GRIN3A LBD mod: modulates the human NR3A ligand-binding domain. NR3A LBD differential scanning fluorimetry, Tm shift; 0% = protein alone, 100% = glycine-bound protein. Tm shift relative to glycine control, % at 25 µM. hit rate 2.5% among 340,000. AID 1259313;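 active = melting temperature shift of at least 10% of the positive control shift, at one fixed dose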
MPTP block: inhibitors of mitochondrial permeability transition pore; hit rate 1.4% among 360,000; isolated mouse mitochondria, Ca2+ swelling absorbance, 30 min; inhibition, % at 10 µM;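 active = inhibition of 50% or more, scaled per plate between neutral and stimulator controls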;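 note: 0% = DMSO wells given calcium and 100% = 1 mM EGTA wells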
CHOP inhibitor: CHOP inhibition in unfolded protein response | CHO-K1 CHOP-promoter luciferase, tunicamycin-induced, 15-18 h | inhibition, % at 10 µM | hit rate 3.8% among 220,000;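 active = compounds that reduced the stress-induced luciferase reporter signal by more than about 70% of percent inhibition, limit read from the data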;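 note: 0% = tunicamycin plus vehicle and 100% = wells without tunicamycin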
UPR CHOP act: apoptotic UPR (CHOP) activation | CHO-CHOP luciferase reporter, luminescence; percent of tunicamycin response over DMSO baseline | activation, % at 10 µM | hit rate 0.34% among 330,000;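 active = at 10 µM dose, activation of 40% or more, normalized to positive control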;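 note: 100% = tunicamycin at 10 µg/mL and 0% = DMSO alone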
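System: CHO-CHOP luciferase reporter cell line; amount: 500 cells/well; buffer or medium: F12 medium containing 10% fetal bovine serum; incubation: 6 h compound exposure at 37 °C after overnight seeding; measured by: luciferase luminescence after 10 min with Steady-Glo reagent; evaluation: % reporter activation, DMSO baseline versus tunicamycin full activation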
Rh123 counter: membrane potential counter-screen of mitochondrial pore inhibitors; shares compounds with MPTP block; isolated mitochondria, Rhodamine 123 fluorescence; inhibition, % at 10 µM; hit rate 78% among 5,000; in the data active = inhibition above about 22%;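 note: 0% = DMSO vehicle and 100% = positive control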
MPTP abs DR: MPTP inhibition, dose response swelling confirmation | AID 651561 | shares compounds with MPTP block | hit rate 58% among 780 | isolated mitochondria swelling, absorbance | IC50, µM; in the data active = IC50 below about 20 µM
MPTP cs DR: MPTP inhibitor counter-screen activity, dose response; IC50, µM; hit rate 49% among 780; isolated mitochondria counterscreen, fluorescence read-out; shares compounds with MPTP block; in the data active = IC50 below about 80 µM
The depositor's hits bear a star; · = not tested or not shown. Hits are enriched below; roughly 5.6% of the tested compounds scored in any of these assays.

SMILES | aDG glyco up | XBP1 UPR activ | GRIN3A LBD mod | MPTP block | CHOP inhibitor | UPR CHOP act | Rh123 counter | others
O=c1cc(C(F)(F)F)[nH]c2ccc(OC(F)(F)F)cc12 | -0.1 | -3.5 | 0.5 | 63.9* | -14.0 | 0.5 | 84.8*
O=C(NCCCN=C1NS(=O)(=O)c2ccccc21)c1ccc(Cl)cc1 | 0.0 | -2.5 | 0.5 | -0.6 | · | 2.5 | ·
COC(=O)C[C@@H]1OC[C@H](C)N1S(=O)(=O)c1ccc(C)cc1 | -0.1 | · | · | 1.3 | · | · | ·
O=C(Nc1ccc(Cl)c(Cl)c1)C1CC(=O)N(c2ccc(Br)cc2)C1 (stereo unspecified) | -0.1 | -1.1 | 28.2* | 63.0* | 10.9 | -0.4 | 87.2*
CC(C)(C)c1nc(NC(=O)Nc2ccccc2)sc1Br | 6.4 | 6.1 | 2.9 | 94.0* | 104.7* | 1.3 | 80.4*
CCc1nnc(NC(=O)c2cccnc2SC)s1 | -0.1 | -3.3 | -0.8 | -0.4 | 31.5 | -1.2 | ·
Cc1ccc(S(=O)(=O)NC(=O)c2cc(C)n(-c3ccccc3)c2C)cc1 | -0.2 | -3.7 | 0.0 | 2.7 | -17.2 | 0.5 | ·
S=C(NCCc1ccccc1)Nc1ccc(Br)cc1 | 0.0 | -2.2 | 33.0* | 97.5* | 19.1 | 2.8 | 92.3*
O=C(OCC(=O)N1CCc2ccccc21)c1cncc(Br)c1 | -0.1 | 3.0 | -0.2 | 1.3 | 17.6 | 1.0 | ·
Cc1ccc(CNCCC2=CCCCC2)cc1 | 0.4 | 1.2 | -1.9 | 64.7* | 20.9 | 2.9 | -2.1 | MPTP abs DR=18.6*;MPTP cs DR=48.5*
CCN(CC)C(=O)c1[nH]cnc1C(=O)Nc1ccccc1F | -0.3 | · | · | -0.1 | · | · | ·
COc1ccc(C(=O)Nc2ccccc2C(=O)NCC2CCCO2)cc1 (stereo unspecified) | 0.1 | -5.4 | 1.8 | 0.5 | · | 0.5 | ·
CCc1ccc2oc(C(=O)NCc3ccncc3)c(C)c2c1 | 5.1 | 2.7 | 0.9 | 68.9* | 48.4 | -2.5 | 22.2*
COc1ccccc1C1(CCNC(C)c2cccs2)CCOC(C(C)C)C1 (stereo unspecified) | 0.1 | 1.5 | 1.9 | 2.2 | 3.1 | -0.9 | ·
COc1ccc(-c2[nH]ncc2/C=N/NC(=O)c2ccncc2)c(OC)c1 | -0.3 | -3.3 | -2.5 | 2.8 | · | -0.2 | ·
CC(C)c1ccc(C(N)=S)cc1 | 0.2 | 2.0 | -1.2 | -1.2 | -15.9 | -1.0 | ·
CN1CCN(C(c2ccc(Br)cc2)c2cc(Cl)c3cccnc3c2O)CC1 (stereo unspecified) | 0.1 | 11.8 | 33.8* | 76.4* | · | 28.9 | -21.3
O=c1cc(C(F)(F)F)[nH]c2c(C(F)(F)F)cccc12 | -0.1 | -2.9 | -5.0 | 63.6* | -4.7 | -1.0 | 97.7*
O=C(Nc1cccs1)Nc1c(F)c(F)c(F)c(F)c1F | 2.5 | -2.7 | -4.3 | 95.6* | 7.0 | -1.4 | 84.2*
C=CC[C@]12CCc3sccc3C1N(c1ccc(C(=O)OCC)cc1)C2=O (stereo partly specified) | 0.3 | -1.7 | -4.0 | 2.5 | · | 2.0 | ·
Cc1ccc(S(=O)(=O)NCCN=Cc2ccc(N(C)C)cc2)cc1 | 0.2 | -5.7 | 7.3 | -1.1 | · | 1.7 | ·
Cc1ccc(-c2c(CC(=O)O)c(C)nc3sc4c(c23)CCCC4)cc1 | 0.0 | -3.2 | 0.3 | 0.0 | · | -1.6 | ·
COc1ccccc1CCC(=O)OCC(=O)Nc1cc(C)nn1-c1ccccc1 | -0.3 | -1.2 | 1.1 | 0.1 | · | -0.1 | ·
O=C1CC(c2ccc(F)cc2)CC(O)=C1C=NCCN1CCNCC1 (stereo unspecified) | -0.1 | 4.8 | 3.1 | -4.5 | -9.3 | -1.5 | ·
O=C(Nc1ccc(S(=O)(=O)Nc2nccs2)cc1)c1cccc(N2C(=O)c3ccccc3C2=O)c1 | -0.1 | -3.3 | 2.1 | 1.2 | 4.0 | -1.8 | ·
SMILES | aDG glyco up | XBP1 UPR activ | GRIN3A LBD mod | MPTP block | CHOP inhibitor | UPR CHOP act | Rh123 counter | others
COc1ccc(C(=O)Oc2c(CN3CCOCC3)cc(Cl)c3cccnc23)cc1 | 0.9 | -0.9 | -1.9 | -11.3 | -6.7 | 0.4 | ·
O=C(NNC(=O)c1cc(-c2cccnc2)nc2ccccc12)Nc1ccc(Cl)cc1 | -0.3 | -3.4 | 25.5* | 86.4* | 25.0 | 1.3 | 85.9*
CCOC(=O)[C@@H]1[C@H]2COc3ccccc3[C@H]2N2C(=O)N(c3ccc(C(F)(F)F)cc3)C(=O)[C@]12C | 0.4 | 5.9 | -2.7 | 95.0* | · | 0.2 | 118.4*
Fc1cc(NC(=S)NCc2ccc(CNC(=S)Nc3ccc(Cl)c(F)c3)cc2)ccc1Cl | 0.4 | -0.6 | 94.2* | 92.4* | 84.4* | 5.9 | 73.1*
CC(/C=N\NC(=O)Cn1c(C)nc2ccccc21)=C\c1ccccc1 | 3.1 | -3.0 | -4.2 | 54.0* | 59.0 | 3.9 | 64.9*
Oc1c(Cl)cc(Cl)cc1CNc1nc2ccccc2[nH]1 | 0.1 | 2.9 | 10.3* | 71.7* | · | 1.4 | 76.7*
O=C(COC(=O)Cc1c(F)cccc1Cl)NNC(=O)c1ccccc1 | 0.0 | -0.9 | 0.2 | -1.3 | · | -0.6 | ·
O=Cc1ccc(OCC(=O)NCC2CCCO2)cc1 (stereo unspecified) | -0.2 | -1.7 | -5.2 | 64.5* | · | -0.8 | 0.2 | MPTP abs DR=>100;MPTP cs DR=>80
CCC1Cc2[nH]c(=S)[nH]c(=O)c2C(c2ccc(F)cc2)O1 (stereo unspecified) | -0.3 | · | · | -1.6 | · | · | ·
COCC(=O)N1CCN(c2cccc(C(F)(F)F)c2)CC1 | 0.0 | 5.9 | 0.2 | 2.0 | -3.5 | 0.6 | ·
CN(C)c1ccc(-c2ccnc3c2CC(C)(C(=O)NCCC(F)(F)F)O3)cc1 (stereo unspecified) | -0.1 | · | · | 0.7 | · | · | ·
O=C(c1ccc(=O)[nH]c1)N1CCN(S(=O)(=O)c2ccc3ccccc3c2)CC1 | 0.0 | 3.1 | 1.2 | -1.0 | · | 1.2 | ·
CC(C)S(=O)(=O)c1csc(NC(=O)Nc2ccc(Cl)cc2)c1 | 0.1 | -2.1 | 33.3* | 76.3* | 26.1 | -0.3 | 79.2*
CN(CC(=O)NCc1ccccn1)S(=O)(=O)c1ccc(Br)cc1 | 0.1 | -0.2 | -0.9 | 0.5 | 12.8 | 0.9 | ·
CN(Cc1nccn1C)C(=O)c1cc(COc2ccc3ncccc3c2)on1 | 1.0 | 2.6 | 0.1 | 69.5* | 38.8 | -2.0 | 18.6 | MPTP abs DR=19*;MPTP cs DR=46*

Screens (PubChem)
